# Rows were chosen to be rich in hits. Some 2.4% of all compounds tested hit in one or more screens of this group.
# ANO1 block: TMEM16A chloride channel inhibitors, primary screen, cell-based, HTS; Anoctamin-1 (Mus musculus), Q8BHY3; HEK293 TMEM16A/YFP iodide influx fluorescence, ionomycin; normalized B-score (activity score, 25-100; higher = stronger inhibition) at 10 µM; hit rate 1.2% among 310,000; AID 588511, 2011;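 active means ratio plate-corrected score three or more library SD toward inhibition, starting fluorescence score within five deviations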;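 further: score derived from kinetic fluorescence span divided by baseline fluorescence per well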
# Apaf-1 inh: inhibitors of human Apaf-1 apoptosome, primary screen, biochemical, DEVD-Rh110 fluorescence, uHTS. inhibition, % at 20 µM. reconstituted apoptosome caspase-3 activity. hit rate 0.71% among 330,000. AID 489030, 2010; active means inhibition of at least 40% at 20 µM
#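 System – cell-free apoptosome with Apaf-1, procaspase-3 and caspase-9 · Buffer or medium – pH 7.5 Hepes buffer with CHAPS, BSA, DTT · Also added – cytochrome c with DEVD-Rh110 · Times – 30 min compound preincubation, 50 min activation, room temperature · Technique – Rh110 fluorescence intensity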
# ANO1 activ: TMEM16A chloride channel activators or potentiators, primary screen, cell-based, HTS. Anoctamin-1 (Mus musculus), Q8BHY3. HEK293 TMEM16A/YFP-H148Q/I152L, iodide quench fluorescence; active compounds read low. B-score at 10 µM. hit rate 0.3% among 340,000. AID 623877, 2012;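 active means fluorescence-ratio B-score plate-corrected deviation score at least 3 library SD below zero, with starting fluorescence score within 5 deviations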;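 further: channel opened by trigger with iodide after compound preincubation; score built on the fluorescence ratio of max minus min over baseline; more negative score means more quench and so TMEM16A activation or potentiation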
# UBC13 polyUb: UBC13 polyubiquitin chain formation inhibitors, primary screen, biochemical, TR-FRET, uHTS; Ubiquitin-conjugating enzyme E2 N (Homo sapiens), P61088; inhibition, % at 20 µM; hit rate 0.47% among 330,000; AID 485273, 2010; in the data active means inhibition above about 45%, passing the limit was not always enough
# Target sequence (P61088 whole entry, looked up): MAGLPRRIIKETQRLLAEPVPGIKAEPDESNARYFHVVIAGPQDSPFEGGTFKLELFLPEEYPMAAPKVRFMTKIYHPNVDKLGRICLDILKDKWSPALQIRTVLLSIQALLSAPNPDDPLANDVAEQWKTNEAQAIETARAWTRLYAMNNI
# DNA FID counter: compounds displacing fluorescent DNA intercalator, primary screen, artefact control for HCV NS3 helicase inhibitor project, biochemical, FID fluorescence; inhibition, % at 7.9 µM; hit rate 0.17% among 290,000; DNA fluorescent intercalator displacement; AID 1845, 2009; in the data active means inhibition above about 37%;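 further: higher means more ethidium bromide displaced from hairpin DNA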
# Numbers stand for hits; – = inactive; ? = inconclusive; · = no result given.
SMILES,ANO1 block,Apaf-1 inh,ANO1 activ,UBC13 polyUb,DNA FID counter
FC(F)Oc1ccc(NC(=S)NCc2ccccc2)cc1,–,–,–,–,–
CC(C)CCNC(=O)C(CC(C)C)N(Cc1ccc2c(c1)OCO2)C(=O)c1snc(C(N)=O)c1N (configuration not stated),–,–,–,–,–
NS(=O)(=O)c1cccc(NS(=O)(=O)c2ccc(/C=C/C(=O)O)cc2)c1,–,–,–,–,–
COc1ccc(C2/C(=C(\O)c3ccc4c(c3)OCCO4)C(=O)C(=O)N2CCCn2ccnc2)cc1 (configuration not stated),–,–,–,–,–
O=C(Nc1cccnc1)c1ccc(Oc2ccccc2)cc1,25,–,–,–,–
CCCOC(=O)c1ccc(Oc2c(-c3ccc(O)cc3O)n[nH]c2C)cc1,25,–,–,–,–
Cc1csc(=O)n1CCC(=O)OCC(=O)NNC(=O)c1ccccc1,–,–,–,–,·
Cc1ccc(NC(=S)N(Cc2ccc(Cl)cc2)Cc2ccc(C(=O)O)cc2)cc1Cl,25,–,–,–,–
CC(=O)C1=NN(c2ccc(Cl)cc2)C(c2ccc3c(c2)OCO3)N(C(C)=O)N1C (configuration not stated),–,–,–,–,–
COc1ccc(CNC(=O)C2CC(c3ccc(OC)cc3)=NO2)cc1 (configuration not stated),100,–,–,–,–
C/C(CCC(C)C)=N\Nc1cc(C)c2ccccc2n1,–,–,–,–,–
Cc1occc1C(=O)N1CCN(c2ncccn2)CC1,–,–,-50,–,–
CCCCN(C(=O)c1cccc(S(=O)(=O)N2CCCCC2)c1)C1CCS(=O)(=O)C1 (configuration not stated),–,–,–,–,–
CCc1ccc(/C=C2/Sc3ccccc3N(CC(=O)NCCCN3CCOCC3)C2=O)cc1,–,–,–,–,54
O=C(Nc1ccc(C2=NCCN2)cc1)c1ccc(Cl)c(C(=O)Nc2ccc(C3=NCCN3)cc2)c1,–,–,·,106,49
Cc1sc2ncnc(N3CCN(CCOc4ccc(Cl)cc4)CC3)c2c1C,100,–,–,–,–
Cc1sc2ncnc(N3CCC(C(=O)NNC(=O)COc4cccc(C(F)(F)F)c4)CC3)c2c1C,100,–,–,–,·
CC1Cc2ccccc2N1C(=O)COC(=O)CCc1nc2ccccc2c(=O)[nH]1 (configuration not stated),–,–,–,–,–
CCCNC(=O)Cn1c(=O)oc2ccccc21,–,–,–,–,–
CCOC(=O)CN1CC23C=CC(O2)C(C(=O)NC2CCCCCC2)C3C1=O (configuration not stated),–,–,–,–,–
N=c1oc2ccc(Br)cc2cc1C(=O)NCc1ccccc1,–,–,–,–,–
Cc1cccc(C)c1NC(=S)N1CCC(c2ccccc2)C1 (configuration not stated),–,–,–,–,–
O=C(N/N=C/c1cccc2ccccc12)c1cccc(F)c1,–,–,–,–,–
NS(=O)(=O)c1ccc(CCNC(=O)CCCOc2ccccc2)cc1,–,–,-4.6,–,–
Clc1ccc(OCCCN2CCCCC2)c(Br)c1,–,–,-14,–,–
SMILES,ANO1 block,Apaf-1 inh,ANO1 activ,UBC13 polyUb,DNA FID counter
Cc1nn(C)c(C)c1Sc1ccc(Br)cc1,25,–,–,–,–
O=C1c2cccc3c([N+](=O)[O-])ccc(c23)C(=O)N1CCc1ccccn1,–,–,–,–,–
COc1ccccc1OCCCCOc1ccccc1C(C)=O,25,–,–,–,–
O=C(CSc1cccc[n+]1[O-])Nc1ccc(N2CCOCC2)cc1,–,–,·,–,–
CN=C(Nc1cc(C)nn1CCC#N)c1ccccc1,–,–,–,–,–
COC(=O)c1cc(NC(=S)Nc2cc(Cl)cc(Cl)c2)cc(C(=O)OC)c1,100,–,–,–,–
Cc1cc(C)c(C#N)c(SCc2ccccc2F)n1,25,–,–,–,–
S=C(Nc1cccc(Cl)c1)Nc1ccccc1Oc1ccccc1,100,–,–,–,–
CC(C)(C)NCC(O)CON=C1c2ccccc2-c2ccccc21 (configuration not stated),–,–,–,–,44.9
O=C(O)c1ccccc1Nc1cccc(OCc2ccc3ccccc3n2)c1,100,–,–,–,·
CC(Sc1nc(-c2ccco2)nc2c1c(=O)n(C)c(=O)n2C)C(=O)O (configuration not stated),–,–,–,–,–
c1ccc(-c2nc(NCCCN3CCOCC3)c3ccccc3n2)cc1,–,–,–,?,55
Cc1ccnc2nc(C(=O)Nc3ccc(N4CCOCC4)cc3)nn12,–,–,-11,–,–
Brc1cc2c(cc1C1Nc3ccccc3C3C=CCC31)OCO2 (configuration not stated),–,–,–,–,–
Cc1c(NS(=O)(=O)c2ccc3c(c2)OCCO3)cccc1-c1nc2cccnc2s1,25,–,–,–,–
COc1ccc(CCNS(=O)(=O)c2ccc(-n3cnnn3)c(OC)c2)cc1OC,–,–,-31,–,–
CCN(CC)S(=O)(=O)c1ccc(O)c(NC(=O)c2cc(-c3cc(OC)c(OC)c(OC)c3)nc3ccccc23)c1,–,–,–,–,–
NS(=O)(=O)c1ccc(NC(=O)CN2CCCN(S(=O)(=O)c3ccc(F)cc3)CC2)cc1,–,–,-7.78,–,–
CC(=O)N1CCn2c3c(c4cc(C)ccc42)CCCC31 (configuration not stated),–,–,–,–,–
Cc1cccc(NC(=O)C(=O)NNC(=O)c2ccc(C(C)(C)C)cc2)c1,–,–,–,–,–
Cc1ccc(C(=O)N[C@@H](Cc2ccccc2)C(=O)N2CCC3(CC2)NCCc2[nH]cnc23)cc1C,–,–,-49.6,–,–
CC(=O)C1=C(c2ccccc2)NC(=O)NC1c1ccccc1OCC(=O)NCc1ccccc1 (configuration not stated),–,–,–,–,–
Nc1nc(Cl)cc(N2CCCC2)n1,–,–,–,–,–
Cn1nc2c3cc(F)ccc3n(Cc3ccc(F)cc3)cc-2c1=O,–,–,–,–,–
Cc1ccc(OCC(=O)NNC(=O)C2CCN(c3ncnc4sc(C)c(C)c34)CC2)cc1,–,–,–,–,·
C[C@H](NC(=O)c1ccc(C(C)(C)C)cc1)C(=O)N1CCC2(CC1)NCCc1[nH]cnc12,–,–,–,–,–
COc1ccc(N(CC(=O)NCCc2ccc(Cl)cc2)S(=O)(=O)c2c(C)[nH]c(=O)[nH]c2=O)cc1,–,–,–,–,–

# Screening data as filed in PubChem.
